Consider eight compounds from ChEMBL document CHEMBL1123749, “O-carbamoylsalicylates: agents for modification of hemoglobins” (J Med Chem, 1987).

What all share (type): functional
Assay [1] in a line: Effect of compound on modification of deoxy form of hemoglobin was expressed as percent modification at 5 mM concentration. In outline:
(§1)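 Human hemoglobin A (1.0 mM) treated with reagent in 0.1 M Tris-HCl buffer, pH 7.3, at 37 °C for 2 h. Extent of modification and oxygen affinity (p50, mm) then determined by a previously described method; p50 read with and without inositol hexaphosphate. Reagent concentration uncertain for some compounds owing to incomplete solubility.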

A short description of assay [2]: Effect of compound on oxygen affinity, was expressed as P50 (mmHg) at 5 mM concentration in the absence of Inositol hexa phosphate (IHP). In outline:
as §1

A short description of assay [3]: Effect of compound on oxygen affinity, was expressed as P50 (mmHg) at 5 mM concentration in the presence of Inositol hexa phosphate (IHP). In outline: as §1
A short description of assay [4]: Effect of compound on oxygen affinity, was expressed as P50 (mmHg) at 10 mM concentration in the absence of Inositol hexa phosphate (IHP). In outline: (§2)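 Hemoglobin A (1.0 mM) incubated with carbamate reagent in 0.1 M Tris-HCl, pH 7.3, at 37 °C for 2 h. Extent of modification and oxygen affinity (p50, mmHg) then measured by a previously described method. Oxygen binding was read with and without inositol hexaphosphate. At 10 mM, reagent concentration is uncertain for some compounds because of incomplete solubility.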

Assay [5] is described as follows: Effect of compound on oxygen affinity, was expressed as P50 (mmHg) at 10 mM concentration in the presence of 2 mM Inositol hexa phosphate (IHP). In outline:
as §2

A short description of assay [6]: Effect of compound on modification of oxy form of hemoglobin was expressed as percent modification at 10 mM concentration. In outline: as §1
Assay [7] is described as follows: Effect of compound on modification of oxy form of hemoglobin was expressed as percent modification at 5 mM concentration. In outline: as §1
Assay [8] is described as follows: Effect of compound on modification of oxy form of hemoglobin was expressed as percent modification at 10 mM concentration, concentration is uncertain due to incomplete solubility. In outline:
as §2

Assay [9] in a line: Effect of compound on oxygen affinity, expressed as P50 (mmHg) at 5 mM concentration in the presence of Inositol hexa phosphate (IHP). In outline: as §2
The nature of assay [10]: Effect of compound on oxygen affinity, expressed as P50 (mmHg) at 10 mM concentration in the presence of 2 mM Inositol hexa phosphate (IHP). In outline:
as §2

The nature of assay [11]: Effect of compound on modification of deoxy form of hemoglobin expressed as percent modification at 5 mM concentration. In outline: as §2
Assay [12] is described as follows: Effect of compound on modification of oxy form of hemoglobin expressed as percent modification at 5 mM concentration. In outline: as §2
A short description of assay [13]: Effect of compound on oxygen affinity, expressed as P50 (mmHg) at 5 mM concentration in the absence of Inositol hexa phosphate (IHP). In outline:
as §2

Assay [14] is described as follows: Effect of compound on oxygen affinity, expressed as P50 (mmHg) at 10 mM concentration in the absence of Inositol hexa phosphate (IHP). In outline:
as §2

Assay [15] is described as follows: Effect of compound on modification of oxy form of hemoglobin expressed as percent modification at 10 mM concentration. In outline: as §2

Turning to `CN(C)C(=O)Oc1ccccc1C(=O)OCc1ccccc1`, the Modification of hemoglobin in assay [1], in assay [6] and in assay [7] was 0% each time. For the same compound, the P50 amounted to 6 mmHg in [2], 42 mmHg in assay [3], 6 mmHg in assay [4] and 44 mmHg in [5].
In the case of `CN(C)C(=O)Oc1c(Br)cc(Br)cc1C(=O)OCc1ccccc1`, the Modification of hemoglobin in assay [1], in assay [6] and in assay [7] was 0% in each case. Also, the P50 in assay [2] worked out at 6 mmHg; in assay [3], 41 mmHg; in assay [4], 7 mmHg; in assay [5] it was 41 mmHg.
On to `NC(=O)Oc1ccccc1C(=O)O`, for which the results for the Modification of hemoglobin in assay [1], in [6] and in [7] were 58%, 94% and 62%, respectively. Further, the P50 is 6 mmHg in [2], 33 mmHg in assay [3], 6 mmHg in [4] and 22 mmHg in assay [5].
In turn, `CN(C)C(=O)Oc1ccccc1C(=O)O` registered a Modification of hemoglobin in [8] of 0%. Besides, the P50 turned out to be 6 mmHg in [4] and 42 mmHg in assay [5].
Turning to `COC(=O)c1ccccc1OC(N)=O`, the values for the Modification of hemoglobin in [1], in assay [6] and in assay [7] were 52%, 83% and 54%, respectively. In addition, the P50 worked out at 6 mmHg in [2], 35 mmHg in assay [3], 6 mmHg in [4] and 25 mmHg in [5].
On to `NC(=O)Oc1ccccc1C(=O)OCc1ccccc1`, for which the values for the Modification of hemoglobin in [1] and in assay [7] were 46% and 45%, respectively. Moreover, the P50 in assay [2] was 6 mmHg; in [3] it was 37.5 mmHg.
On to `COC(=O)c1ccc(OC(N)=O)cc1`, for which the values for the Modification of hemoglobin in [1], in assay [6] and in [7] were 58%, 89% and 61%, respectively. Further, the P50 was 6 mmHg in assay [2], 33 mmHg in [3], 6.5 mmHg in assay [4] and 23 mmHg in [5].
As for `NC(=O)Oc1ccccc1`, the P50 in assay [9] was 39 mmHg; in [10], 30 mmHg; in assay [13] it was 6 mmHg; in assay [14], 5 mmHg. The Modification of hemoglobin was 40% in assay [11], 44% in [12] and 67% in assay [15].
